Measured values reported in ChEMBL document CHEMBL4346672, “Antimicrobial and KPC/AmpC inhibitory activity of functionalized benzosiloxaboroles” (Eur J Med Chem, 2019).
Converted amounts (≈) assume the structure as drawn. The source made the active and inactive calls. The rule behind the calls is not given here.

Key:
Staphylococcus aureus [1] = test: Antibacterial activity against Staphylococcus aureus ATCC 6538P assessed as diameter of zone inhibition measured after 18 hrs by CLSI disc diffusion method; assay type: functional
How it was run: (§1)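 Disc diffusion on Mueller-Hinton II agar. Compounds dissolved in DMSO. Strains stored at -80 °C and subcultured twice on tryptic soy agar before testing. Inhibition zones read after 35 °C, 18 h.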

Serratia marcescens = test: Antibacterial activity against Serratia marcescens ATCC 13880 measured after 18 hrs by CLSI broth dilution method; assay type: functional; conditions: ATCC 13880, 18 h
How it was run: (§2)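 Broth MIC in Mueller-Hinton II broth following CLSI, compounds dissolved in DMSO. Strains subcultured twice on tryptic soy agar before testing. Growth read after 35 °C, 18 h.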

[2] = Dissociation constant, pKa1 of compound in 0.1 M NaOH by potentiometric analysis; assay type: physicochemical
Candida albicans [3] = test: Antifungal activity against Candida albicans ATCC 90028 assessed as decrease in fungal cell growth at 0.78 to 12.5 mg/L incubated for 24 hrs by CLSI broth dilution method; assay type: functional; conditions: ATCC 90028, 24 h
How it was run: (§3)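 Yeast broth dilution in RPMI 1640 with 2% glucose, compounds in DMSO. Yeasts pre-grown on Sabouraud dextrose agar. Growth read after 35 °C, 24 h.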

Candida parapsilosis = test: Antifungal activity against Candida parapsilosis ATCC 22019 assessed as decrease in fungal cell growth at 0.78 to 12.5 mg/L incubated for 24 hrs by CLSI broth dilution method; assay type: functional; conditions: Lodderomyces parapsilosis, ATCC 22019, 24 h; how it was run: as §3
Candida tropicalis = test: Antifungal activity against Candida tropicalis IBA 171 assessed as decrease in fungal cell growth at 0.78 to 12.5 mg/L incubated for 24 hrs by CLSI broth dilution method; assay type: functional; conditions: IBA 171, 24 h; how it was run: as §3
Pichia kudriavzevii [4] = test: Antifungal activity against Candida krusei ATCC 6258 assessed as decrease in fungal cell growth at 0.78 to 12.5 mg/L incubated for 24 hrs by CLSI broth dilution method; assay type: functional; conditions: ATCC 6258, 24 h; how it was run: as §3
Candida albicans [5] = test: Antifungal activity against Candida albicans ATCC 90028 assessed as diameter of zone inhibition incubated for 24 hrs by CLSI disc diffusion method; assay type: functional
How it was run: (§4)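 Yeast disc diffusion on Mueller-Hinton agar supplemented with 2% glucose and 0.5 mg/L methylene blue. Compounds in DMSO. Yeasts subcultured on Sabouraud dextrose agar before testing. Zones read after 35 °C, 24 h.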

[6] = tested on: Meyerozyma guilliermondii; test: Antifungal activity against Candida guilliermondii IBA 155 assessed as diameter of zone inhibition incubated for 24 hrs by CLSI disc diffusion method; assay type: functional; how it was run: as §4
Pichia kudriavzevii [7] = test: Antifungal activity against Candida krusei ATCC 6258 assessed as diameter of zone inhibition incubated for 24 hrs by CLSI disc diffusion method; assay type: functional; how it was run: as §4
Saccharomyces cerevisiae = test: Antifungal activity against Saccharomyces cerevisiae ATCC 9763 diameter of zone inhibition incubated for 24 hrs by CLSI disc diffusion method; assay type: functional
How it was run: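 Disc-diffusion run on Mueller-Hinton II agar with 2% glucose and 0.5 mg/L methylene blue, using compounds in DMSO. Yeast was precultured on Sabouraud dextrose agar (24–48 h, 30 °C). Zones read after 24 h at 35 °C.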

Staphylococcus aureus [8] = test: Antibacterial activity against Staphylococcus aureus ATCC 6538P measured after 18 hrs by CLSI broth dilution method; assay type: functional; how it was run: as §2
Enterococcus faecium [9] = test: Antibacterial activity against Enterococcus faecium ATCC 6057 measured after 18 hrs by CLSI broth dilution method; assay type: functional; conditions: ATCC 6057, 18 h; how it was run: as §2
Enterococcus faecalis = test: Antibacterial activity against Enterococcus faecalis ATCC 29212 assessed as diameter of zone inhibition measured after 18 hrs by CLSI disc diffusion method; assay type: functional; how it was run: as §1
Enterococcus faecium [10] = test: Antibacterial activity against Enterococcus faecium ATCC 6057 assessed as diameter of zone inhibition measured after 18 hrs by CLSI disc diffusion method; assay type: functional; how it was run: as §1
Bacillus subtilis = test: Antibacterial activity against Bacillus subtilis ATCC 6633 assessed as diameter of zone inhibition measured after 18 hrs by CLSI disc diffusion method; assay type: functional; how it was run: as §1
Escherichia coli [11] = test: Antibacterial activity against Escherichia coli ATCC 25922 measured after 18 hrs by CLSI broth dilution method; assay type: functional; conditions: ATCC 25922, 18 h; how it was run: as §2
Proteus mirabilis [12] = test: Antibacterial activity against Proteus mirabilis ATCC 12453 measured after 18 hrs by CLSI broth dilution method; assay type: functional; conditions: ATCC 12453, 18 h; how it was run: as §2
Enterobacter cloacae [13] = test: Antibacterial activity against Enterobacter cloacae DSM 6234 measured after 18 hrs by CLSI broth dilution method; assay type: functional; conditions: DSM 6234, 18 h; how it was run: as §2
[14] = tested on: Bordetella bronchiseptica; test: Antibacterial activity against Bordetella bronchiseptica ATCC 4617 measured after 18 hrs by CLSI broth dilution method; assay type: functional; conditions: ATCC 4617, 18 h; how it was run: as §2
Acinetobacter baumannii [15] = test: Antibacterial activity against Acinetobacter baumannii ATCC 19606 measured after 18 hrs by CLSI broth dilution method; assay type: functional; conditions: ATCC 19606, 18 h; how it was run: as §2
[16] = tested on: Stenotrophomonas maltophilia; test: Antibacterial activity against Stenotrophomonas maltophilia ATCC 13637 measured after 18 hrs by CLSI broth dilution method; assay type: functional; conditions: ATCC 13637, 18 h; how it was run: as §2
Escherichia coli [17] = test: Antibacterial activity against Escherichia coli ATCC 25922 assessed as diameter of zone inhibition measured after 18 hrs by CLSI disc diffusion method; assay type: functional; how it was run: as §1
Proteus mirabilis [18] = test: Antibacterial activity against Proteus mirabilis ATCC 12453 assessed as diameter of zone inhibition measured after 18 hrs by CLSI disc diffusion method; assay type: functional; how it was run: as §1
Enterobacter cloacae [19] = test: Antibacterial activity against Enterobacter cloacae DSM 6234 assessed as diameter of zone inhibition measured after 18 hrs by CLSI disc diffusion method; assay type: functional; how it was run: as §1
Pseudomonas aeruginosa [20] = test: Antibacterial activity against Pseudomonas aeruginosa ATCC 27853 assessed as diameter of zone inhibition measured after 18 hrs by CLSI disc diffusion method; assay type: functional, organism-based; how it was run: as §1
Acinetobacter baumannii [21] = test: Antibacterial activity against Acinetobacter baumannii ATCC 19606 assessed as diameter of zone inhibition measured after 18 hrs by CLSI disc diffusion method; assay type: functional; how it was run: as §1
[22] = tested on: Stenotrophomonas maltophilia; test: Antibacterial activity against Stenotrophomonas maltophilia ATCC 13637 assessed as diameter of zone inhibition measured after 18 hrs by CLSI disc diffusion method; assay type: functional; how it was run: as §1
Burkholderia cepacia = test: Antibacterial activity against Burkholderia cepacia ATCC 25416 assessed as diameter of zone inhibition measured after 18 hrs by CLSI disc diffusion method; assay type: functional; how it was run: as §1
[23] = tested on: Bordetella bronchiseptica; test: Antibacterial activity against Bordetella bronchiseptica ATCC 4617 assessed as diameter of zone inhibition measured after 18 hrs by CLSI disc diffusion method; assay type: functional; how it was run: as §1
Enterobacter cloacae [24] = test: Antibacterial activity against Enterobacter cloacae DSM 6234 assessed as fold reduction of MIC in presence of efflux pump inhibitor PAbetaN incubated for 18 hrs by broth microdilution method; assay type: functional
How it was run: (§5)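 MICs determined with and without PAβN at 50 mg/L in Mueller-Hinton broth containing 1 mM MgSO₄. 2-fold serial dilutions per CLSI. Fold change taken from the paired MICs after 35 °C, 18 h.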

Pseudomonas aeruginosa [25] = test: Antibacterial activity against Pseudomonas aeruginosa ATCC 27853 assessed as fold reduction of MIC in presence of efflux pump inhibitor PAbetaN incubated for 18 hrs microdilution method; assay type: functional; how it was run: as §5
[26] = tested on: Stenotrophomonas maltophilia; test: Antibacterial activity against Stenotrophomonas maltophilia ATCC 13637 assessed as fold reduction of MIC in presence of efflux pump inhibitor PAbetaN incubated for 18 hrs by broth microdilution method; assay type: functional; how it was run: as §5

MIC (Serratia marcescens)	pKa [2]	MIC (Candida albicans [3])	MIC (Candida parapsilosis)	MIC (Candida tropicalis)	MIC (Pichia kudriavzevii [4])	MIC (Staphylococcus aureus [8])	MIC (Enterococcus faecium [9])	MIC (Escherichia coli [11])	MIC (Proteus mirabilis [12])	MIC (Enterobacter cloacae [13])	MIC [14]	Compound	diameter of the inhibition zone (DIZ) (Staphylococcus aureus [1])	diameter of the inhibition zone (DIZ) (Candida albicans [5])	diameter of the inhibition zone (DIZ) [6]	diameter of the inhibition zone (DIZ) (Pichia kudriavzevii [7])	diameter of the inhibition zone (DIZ) (Saccharomyces cerevisiae)	diameter of the inhibition zone (DIZ) (Enterococcus faecalis)	diameter of the inhibition zone (DIZ) (Enterococcus faecium [10])	diameter of the inhibition zone (DIZ) (Bacillus subtilis)	further results
> 400 µg/mL	7.3	12.5 µg/mL (≈ 58.8 µM)	25 µg/mL (≈ 118 µM)	6.25 µg/mL (≈ 29.4 µM)	25 µg/mL (≈ 118 µM)	50 µg/mL (≈ 235 µM)	50 µg/mL (≈ 235 µM)	400 µg/mL (≈ 1880 µM)	> 400 µg/mL	> 400 µg/mL	400 µg/mL (≈ 1880 µM)	C[Si]1(C)OB(O)c2ccc(Cl)cc21	20 mm	28 mm	30 mm	26 mm	47 mm	17 mm	14 mm	34 mm	MIC (Acinetobacter baumannii [15]): 400 µg/mL (≈ 1880 µM); MIC [16]: 100 µg/mL (≈ 471 µM); diameter of the inhibition zone (DIZ) (Escherichia coli [17]): inactive; diameter of the inhibition zone (DIZ) (Proteus mirabilis [18]): inactive; diameter of the inhibition zone (DIZ) (Enterobacter cloacae [19]): inactive; diameter of the inhibition zone (DIZ) (Pseudomonas aeruginosa [20]): inactive; diameter of the inhibition zone (DIZ) (Acinetobacter baumannii [21]): 13 mm; diameter of the inhibition zone (DIZ) [22]: 19 mm; diameter of the inhibition zone (DIZ) (Burkholderia cepacia): 11 mm; diameter of the inhibition zone (DIZ) [23]: 11 mm; fold change (FC) (Enterobacter cloacae [24]): 64; fold change (FC) (Pseudomonas aeruginosa [25]): 32; fold change (FC) [26]: 16
> 400 µg/mL	7.2	50 µg/mL (≈ 255 µM)	100 µg/mL (≈ 510 µM)	50 µg/mL (≈ 255 µM)	50 µg/mL (≈ 255 µM)	50 µg/mL (≈ 255 µM)	200 µg/mL (≈ 1020 µM)	400 µg/mL (≈ 2040 µM)	200 µg/mL (≈ 1020 µM)	> 400 µg/mL	200 µg/mL (≈ 1020 µM)	C[Si]1(C)OB(O)c2cccc(F)c21	25 mm	24 mm	30 mm	18 mm	45 mm	13 mm	12 mm	28 mm	MIC (Acinetobacter baumannii [15]): 200 µg/mL (≈ 1020 µM); MIC [16]: 200 µg/mL (≈ 1020 µM); diameter of the inhibition zone (DIZ) (Escherichia coli [17]): 17 mm; diameter of the inhibition zone (DIZ) (Proteus mirabilis [18]): 16 mm; diameter of the inhibition zone (DIZ) (Enterobacter cloacae [19]): inactive; diameter of the inhibition zone (DIZ) (Pseudomonas aeruginosa [20]): inactive; diameter of the inhibition zone (DIZ) (Acinetobacter baumannii [21]): 11 mm; diameter of the inhibition zone (DIZ) [22]: 11 mm; diameter of the inhibition zone (DIZ) (Burkholderia cepacia): inactive; diameter of the inhibition zone (DIZ) [23]: inactive; fold change (FC) (Enterobacter cloacae [24]): 32; fold change (FC) (Pseudomonas aeruginosa [25]): 16; fold change (FC) [26]: 8
> 200 µg/mL	7.9	100 µg/mL (≈ 562 µM)	25 µg/mL (≈ 140 µM)	25 µg/mL (≈ 140 µM)	25 µg/mL (≈ 140 µM)	200 µg/mL (≈ 1120 µM)	200 µg/mL (≈ 1120 µM)	> 200 µg/mL	> 200 µg/mL	> 200 µg/mL	> 200 µg/mL	C[Si]1(C)OB(O)c2ccccc21	inactive	inactive	12 mm	inactive	36 mm	inactive	inactive	14 mm	MIC (Acinetobacter baumannii [15]): > 200 µg/mL; MIC [16]: > 200 µg/mL; diameter of the inhibition zone (DIZ) (Escherichia coli [17]): inactive; diameter of the inhibition zone (DIZ) (Proteus mirabilis [18]): inactive; diameter of the inhibition zone (DIZ) (Enterobacter cloacae [19]): inactive; diameter of the inhibition zone (DIZ) (Pseudomonas aeruginosa [20]): inactive; diameter of the inhibition zone (DIZ) (Acinetobacter baumannii [21]): inactive; diameter of the inhibition zone (DIZ) [22]: inactive; diameter of the inhibition zone (DIZ) (Burkholderia cepacia): inactive; diameter of the inhibition zone (DIZ) [23]: inactive; fold change (FC) (Enterobacter cloacae [24]): 4; fold change (FC) (Pseudomonas aeruginosa [25]): 8; fold change (FC) [26]: 8
> 400 µg/mL	7.4	> 400 µg/mL	400 µg/mL (≈ 1800 µM)	400 µg/mL (≈ 1800 µM)	50 µg/mL (≈ 225 µM)	400 µg/mL (≈ 1800 µM)	400 µg/mL (≈ 1800 µM)	> 400 µg/mL	> 400 µg/mL	> 400 µg/mL	> 400 µg/mL	C[Si]1(C)OB(O)c2cccc(B(O)O)c21	11 mm	inactive	inactive	inactive	inactive	inactive	inactive	15 mm	MIC (Acinetobacter baumannii [15]): 400 µg/mL (≈ 1800 µM); MIC [16]: > 400 µg/mL; diameter of the inhibition zone (DIZ) (Escherichia coli [17]): inactive; diameter of the inhibition zone (DIZ) (Proteus mirabilis [18]): inactive; diameter of the inhibition zone (DIZ) (Enterobacter cloacae [19]): inactive; diameter of the inhibition zone (DIZ) (Pseudomonas aeruginosa [20]): inactive; diameter of the inhibition zone (DIZ) (Acinetobacter baumannii [21]): inactive; diameter of the inhibition zone (DIZ) [22]: 12 mm; diameter of the inhibition zone (DIZ) (Burkholderia cepacia): inactive; diameter of the inhibition zone (DIZ) [23]: inactive; fold change (FC) (Enterobacter cloacae [24]): 8; fold change (FC) (Pseudomonas aeruginosa [25]): 4; fold change (FC) [26]: 16
